Laboratory results published in article PMC3889329 (Diabetes Therapy, 2013).
“Also recorded” adds a separate entry of the source.

Experiments:
[1] = tested on: patients with type 2 diabetes mellitus; assay: Laboratory electrolyte and lipid measurements; format: in vivo, human; conditions: normalized to a standard reference range
[2] = tested on: patients with type 2 diabetes mellitus; assay: Urine volume and micturition frequency; format: in vivo, human
Method in brief: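 Urine volume and micturition frequency were recorded under controlled fluid intake, with oral once-daily dosing of test compound or placebo taken with 240 mL water. Dosing was a single dose on day 1, then days 3–9. Placebo was given within each dose group at a 3:1 active:placebo randomization.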

[3] = tested on: patients with type 2 diabetes mellitus; assay: Derived creatinine clearance; format: in vivo, human
Method in brief: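 Derived creatinine clearance was calculated from urinary creatinine concentration and volume in timed urine fractions, together with plasma creatinine. It is expressed as […] and given as change from baseline. Dosing was oral, once daily with 240 mL water: a single dose on day 1, then daily on days 3–9.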

[4] = Pharmacokinetics in plasma and urine; format: in vivo, human
Method in brief: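 Plasma was sampled pre-dose on days −2, −1, 1, 2, 3 and 5–9, up to 48 h after the day 1 single dose and up to 72 h after the day 9 dose. Urine was collected on days 1 and 9. Analysis was by HPLC–MS/MS (LLOQ 1.11 nmol/L plasma, 4.44 nmol/L urine). AUC used linear-up/log-down trapezoids. Steady state was assessed from day 5–9 troughs with a log-scale repeated-measures model. n = 36.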

[5] = tested on: patients with type 2 diabetes mellitus; assay: Urinary glucose excretion; format: in vivo, human; conditions: day 1
Method in brief: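 All urine was collected over 24 h on days −2, −1, 1, 8 and 9, extended to 48 h after day 1 and 72 h after day 9. Ae0–24 was measured after a single dose with OGTT (75 g glucose, day 1) and after multiple daily doses, fasting (day 8) or with OGTT (day 9). Results are mean (SD) for the treated set.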

[6] = tested on: patients with type 2 diabetes mellitus; assay: Fasting plasma glucose; format: in vivo, human; conditions: day 10, 1 day after the last dose
Method in brief: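 Fasting plasma glucose was measured after a 10 h overnight fast. Dosing was oral, once daily with 240 mL water: a single dose on day 1, none on day 2, then daily on days 3–9. Patients were randomized 3:1 to test compound or placebo within each dose group (2.5, 10, 25, 100 mg; n = 12 per group). Descriptive statistics used the treated set (n = 48).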

[7] = tested on: patients with type 2 diabetes mellitus; assay: Oral glucose tolerance test, glucose AUEC1-5; format: in vivo, human; conditions: for Glucose AUEC1–5, change from baseline to day 9: baseline day −1
Method in brief: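 For the OGTT, 75 g glucose solution was given after an overnight fast on days −1, 1 and 9, with the test compound or placebo given orally once daily. Glucose AUEC was calculated over 1–5 h after OGTT. Change is from baseline on day −1. Patients were randomized 3:1 to active or placebo per dose group. Analysis was descriptive.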

SGLT2 = conditions: in vitro, cited from earlier work
SGLT1 = conditions: in vitro; cited from earlier work
healthy volunteers = conditions: single oral doses; cited from earlier work

For `OC[C@H]1O[C@@H](c2ccc(Cl)c(Cc3ccc(O[C@H]4CCOC4)cc3)c2)[C@H](O)[C@@H](O)[C@@H]1O` [Empagliflozin], the “Calcium, mean (SD), last value on treatment” value (“Calcium, mean (SD), last value” below) ([1]; 2.5 mg qd) was 2.3 (0.1) mmol/l, the “HDL-cholesterol, mean (SD), last value on treatment” value (from here on “HDL-cholesterol, mean (SD)”) ([1]; 2.5 mg qd) was 16 (18) mg/dL and the “Potassium, mean (SD), last value on treatment” value (shortened to “Potassium, mean (SD)”) ([1]; 2.5 mg qd) was 4.2 (0.3) mmol/l. The “Sodium, mean (SD), last value on treatment” value (from here on “Sodium, mean (SD), last value”) ([1]; 2.5 mg qd) was 140 (2) mmol/l, the “Total cholesterol, mean (SD), last value on treatment” value (from here on “Total cholesterol, mean (SD)”) ([1]; 2.5 mg qd) was 175 (11) mg/dL and the “Triglycerides, mean (SD), last value on treatment” value (“Triglycerides, mean (SD)” for short) ([1]; 2.5 mg qd) was 171 (65) mg/dL. The “HDL-cholesterol, mean (SD)” value ([1]; 10 mg qd, N = 8) was 31 (18) mg/dL, the “Calcium, mean (SD), last value” value ([1]; 10 mg qd) was 2.3 (0.1) mmol/l and the “Potassium, mean (SD)” value ([1]; 10 mg qd) was 4.4 (0.3) mmol/l. The “Sodium, mean (SD), last value” value ([1]; 10 mg qd) was 140 (1) mmol/l, the “Total cholesterol, mean (SD)” value ([1]; 10 mg qd) was 171 (25) mg/dL and the “Triglycerides, mean (SD)” value ([1]; 10 mg qd) was 114 (42) mg/dL. For the same compound, the “Calcium, mean (SD), last value” value ([1]; 25 mg qd) was 2.3 (0.1) mmol/l, the “HDL-cholesterol, mean (SD)” value ([1]; 25 mg qd) was 41 (17) mg/dL and the “Potassium, mean (SD)” value ([1]; 25 mg qd) was 4.1 (0.3) mmol/l. For the same compound, the “Sodium, mean (SD), last value” value ([1]; 25 mg qd) was 139 (2) mmol/l, the “Total cholesterol, mean (SD)” value ([1]; 25 mg qd) was 174 (13) mg/dL and the “Triglycerides, mean (SD)” value ([1]; 25 mg qd) was 89 (26) mg/dL. For the same compound, the “Calcium, mean (SD), last value” value ([1]; 100 mg qd) was 2.3 (0.1) mmol/l, the “HDL-cholesterol, mean (SD)” value ([1]; 100 mg qd) was 37 (18) mg/dL and the “Potassium, mean (SD)” value ([1]; 100 mg qd) was 4.5 (0.3) mmol/l. For the same compound, the “Sodium, mean (SD), last value” value ([1]; 100 mg qd) was 139 (2) mmol/l, the “Total cholesterol, mean (SD)” value ([1]; 100 mg qd) was 174 (11) mg/dL and the “Triglycerides, mean (SD)” value ([1]; 100 mg qd) was 97 (27) mg/dL. For the same compound, the “Mean (SD) micturition day frequency” value ([2]; 2.5 mg qd, Day 1, day 07:00–18:59) was 6.0 (1.2), the “Mean (SD) micturition night frequency” value ([2]; 2.5 mg qd, Day 1, night 19:00–06:59) was 3.7 (1.5) and the “Mean (SD) micturition day frequency” value ([2]; 2.5 mg qd, Day 8, day 07:00–18:59) was 6.6 (1.8). For the same compound, the “Mean (SD) micturition night frequency” value ([2]; 2.5 mg qd, Day 8, night 19:00–06:59) was 3.7 (1.2), the “Mean (SD) micturition day frequency” value ([2]; 2.5 mg qd, Day 9, day 07:00–18:59) was 6.4 (1.9) and the “Mean (SD) micturition night frequency” value ([2]; 2.5 mg qd, Day 9, night 19:00–06:59) was 3.4 (1.3). For the same compound, the “Mean (SD) micturition day frequency” value ([2]; 10 mg qd, Day 1, day 07:00–18:59) was 8.3 (1.7), the “Mean (SD) micturition night frequency” value ([2]; 10 mg qd, Day 1, night 19:00–06:59) was 3.8 (0.8) and the “Mean (SD) micturition day frequency” value ([2]; 10 mg qd, Day 8, day 07:00–18:59) was 6.8 (1.6). The “Mean (SD) micturition night frequency” value ([2]; 10 mg qd, Day 8, night 19:00–06:59) was 4.0 (1.7), the “Mean (SD) micturition day frequency” value ([2]; 10 mg qd, Day 9, day 07:00–18:59) was 8.9 (1.7) and the “Mean (SD) micturition night frequency” value ([2]; 10 mg qd, Day 9, night 19:00–06:59) was 3.7 (0.5). The “Mean (SD) micturition day frequency” value ([2]; 25 mg qd, Day 1, day 07:00–18:59) was 7.8 (2.6), the “Mean (SD) micturition night frequency” value ([2]; 25 mg qd, Day 1, night 19:00–06:59) was 4.3 (1.0) and the “Mean (SD) micturition day frequency” value ([2]; 25 mg qd, Day 8, day 07:00–18:59) was 7.0 (1.6). The “Mean (SD) micturition night frequency” value ([2]; 25 mg qd, Day 8, night 19:00–06:59) was 4.8 (1.6), the “Mean (SD) micturition day frequency” value ([2]; 25 mg qd, Day 9, day 07:00–18:59) was 8.2 (2.0) and the “Mean (SD) micturition night frequency” value ([2]; 25 mg qd, Day 9, night 19:00–06:59) was 4.1 (1.4). The “Mean (SD) micturition day frequency” value ([2]; 100 mg qd, Day 1, day 07:00–18:59) was 7.9 (2.4), the “Mean (SD) micturition night frequency” value ([2]; 100 mg qd, Day 1, night 19:00–06:59) was 3.6 (1.1) and the “Mean (SD) micturition day frequency” value ([2]; 100 mg qd, Day 8, day 07:00–18:59) was 6.9 (1.5). The “Mean (SD) micturition night frequency” value ([2]; 100 mg qd, Day 8, night 19:00–06:59) was 4.7 (1.5), the “Mean (SD) micturition day frequency” value ([2]; 100 mg qd, Day 9, day 07:00–18:59) was 8.4 (2.5) and the “Mean (SD) micturition night frequency” value ([2]; 100 mg qd, Day 9, night 19:00–06:59) was 3.7 (1.0). The “Change in micturition frequency compared with placebo” value ([2]; controlled fluid intake conditions) was “no changes in urine volume or micturition frequency; also recorded: no changes to micturition frequency”, the “Change from baseline in derived creatinine clearance, mean (SD)” value (“Change from baseline … (SD)” for short) ([3]; 2.5 mg qd, 16 h) was −57.0 (59.4) mL/min 1.73 m^2 and the “Change from baseline … (SD)” value ([3]; 2.5 mg qd, 166 h, n = 7) was 360 (620) mL/min 1.73 m^2. The “Change from baseline … (SD)” value ([3]; 2.5 mg qd, 184 h) was −20.3 (59.2) mL/min 1.73 m^2, the “Change from baseline … (SD)” value ([3]; 10 mg qd, 16 h) was −28.7 (34.2) mL/min 1.73 m^2 and the “Change from baseline … (SD)” value ([3]; 10 mg qd, 166 h) was 12.8 (54.7) mL/min 1.73 m^2. For the same compound, the “Change from baseline … (SD)” value ([3]; 10 mg qd, 184 h) was −38.4 (36.4) mL/min 1.73 m^2, the “Change from baseline … (SD)” value ([3]; 25 mg qd, 16 h) was −89.2 (43.2) mL/min 1.73 m^2 and the “Change from baseline … (SD)” value ([3]; 25 mg qd, 166 h) was −40.3 (61.7) mL/min 1.73 m^2. The “Change from baseline … (SD)” value ([3]; 25 mg qd, 184 h) was −52.4 (45.5) mL/min 1.73 m^2, the “Change from baseline … (SD)” value ([3]; 100 mg qd, 16 h) was −21.0 (59.3) mL/min 1.73 m^2 and the “Change from baseline … (SD)” value ([3]; 100 mg qd, 166 h) was −10.6 (58.0) mL/min 1.73 m^2. The “Change from baseline … (SD)” value ([3]; 100 mg qd, 184 h) was −14.4 (55.3) mL/min 1.73 m^2, the “Accumulation at steady state” value ([4]; 2.5–100 mg qd) was “up to 23%” and the half-life ([4]; human, plasma, oral, Mean t 1/2 at steady state, day 9, range over 2.5–100 mg qd) was 10.3 to 18.8 h. The Tmax ([4]; human, plasma, po) was 1.5 to 3 h, the “Steady state reached by” value ([4]; repeated once-daily dosing, trough concentrations days 5–8) was at most 5 days and the “Amount of glucose excreted in the urine over 24 h (Ae0–24)” value ([5]; 2.5 mg single dose, OGTT conditions) was 46.3 g. The “Increase in UGE with fourfold dose increase from 2.5 to 10 mg” value ([5]; single dose) was “more than a twofold increase”, the “Increase in UGE with fourfold dose increase from 25 to 100 mg” value ([5]; single dose) was about 1.2 fold and the “FPG lower than on day 1” value [6] was “at least 14%”. The “Mean (SD) glucose AUEC1–5, Day 9” value ([7]; 2.5 mg qd, after OGTT) was 713 (216) mg h/dL, the “Glucose AUEC1–5, change from baseline to day 9” value (shortened to “Glucose AUEC1–5, change”) ([7]; 2.5 mg qd, after OGTT) was 23.1% and the “Glucose AUEC1–5, change” value ([7]; 10 mg qd, after OGTT) was 27.5%. For the same compound, the “Mean (SD) glucose AUEC1–5, Day 9” value ([7]; 10 mg qd, n = 8, after OGTT) was 655 (144) mg h/dL, the “Mean (SD) glucose AUEC1–5, Day 9” value ([7]; 25 mg qd, after OGTT) was 679 (109) mg h/dL and the “Glucose AUEC1–5, change” value ([7]; 25 mg qd, after OGTT) was 23.0%. The “Mean (SD) glucose AUEC1–5, Day 9” value ([7]; 100 mg qd, after OGTT) was 817 (126) mg h/dL, the “Glucose AUEC1–5, change” value ([7]; 100 mg qd, after OGTT) was 22.9% and the pIC50 (SE), inhibition of SGLT2 (SGLT2) was 8.5. The IC50 (SGLT2; read-out: IC50, inhibition of SGLT2) was 3.1 nM, the “Selectivity for SGLT2 over SGLT1” value (SGLT1) was > 2,500 fold and the Tolerability (healthy volunteers) was “well tolerated”.
